# Reference: ChEMBL document CHEMBL3351780, “Novel hybrids of metronidazole and quinolones: synthesis, bioactive evaluation, cytotoxicity, preliminary antimicrobial mechanism and effect of metal ions on their transportation by human serum albumin” (Eur J Med Chem, 2014)
# Assays:
# Streptococcus pneumoniae = assay: Antibacterial activity against Streptococcus pneumoniae by two-fold serial dilution method; format: functional
# Method in brief: (§1)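 Standard two-fold serial dilution in 96-well microtest plates following NCCLS. Top dilutions printed as 32, 16, 8, 4, 2, 1, 0.5 ug/mL. Wells inoculated and held at 37 °C for 24 h. Growth judged visually and by spectrophotometer, in triplicate. MIC is the lowest concentration giving complete growth inhibition.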
# Micrococcus luteus = assay: Antibacterial activity against Micrococcus luteus by two-fold serial dilution method; format: functional; method in brief: as §1
# Staphylococcus aureus [1] = assay: Antibacterial activity against methicillin-resistant Staphylococcus aureus N315 by two-fold serial dilution method; format: functional
# Method in brief: (§2)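 MIC read as the lowest concentration giving complete growth inhibition. Two-fold serial dilutions were made in 96-well plates following NCCLS, giving a series down to 0.5 µg/mL (…32, 16, 8, 4, 2, 1, 0.5). Plates were inoculated and incubated at 37 °C for 24 h. A DMSO-with-inoculum control without drug was included. Growth was monitored visually and spectrophotometrically, in triplicate.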
# Staphylococcus aureus [2] = assay: Antibacterial activity against Staphylococcus aureus ATCC 25923 by two-fold serial dilution method; format: functional; method in brief: as §1
# Bacillus spizizenii = assay: Antibacterial activity against Bacillus subtilis ATCC 6633 by two-fold serial dilution method; format: functional; method in brief: as §1
# Pseudomonas aeruginosa = assay: Antibacterial activity against Pseudomonas aeruginosa by two-fold serial dilution method; format: functional; method in brief: as §1
# Escherichia coli = assay: Antibacterial activity against Escherichia coli DH52 by two-fold serial dilution method; format: functional; method in brief: as §1
# Shigella dysenteriae = assay: Antibacterial activity against Shigella dysenteriae by two-fold serial dilution method; format: functional; method in brief: as §2
# [3] = Antibacterial activity against Eberthella typhosa by two-fold serial dilution method; format: functional; method in brief: as §2
# Cyberlindnera jadinii = assay: Antifungal activity against Candida utilis after 24 hrs by microbroth dilution method; format: functional; conditions: Williopsis jadinii
# Method in brief: (§3)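 Spore suspension prepared in sterile distilled water from one-day-old cultures on Sabouraud agar, final 1-5 x 10^3 spores/mL. Compounds were serially diluted in RPMI 1640 to give eleven dilutions. Incubation at 35 °C for 24 h. Growth read visually and spectrophotometrically, in triplicate. MIC is the lowest concentration with complete inhibition.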
# Saccharomyces cerevisiae = assay: Antifungal activity against Saccharomyces cerevisiae after 24 hrs by microbroth dilution method; format: functional; method in brief: as §3
# Candida albicans = assay: Antifungal activity against Candida albicans ATCC 76615 after 24 hrs by microbroth dilution method; format: functional; conditions: ATCC 76615, 24 h; method in brief: as §3
# Pichia norvegensis = assay: Antifungal activity against Candida mycoderma after 24 hrs by microbroth dilution method; format: functional
# [4] = Dissociation constant, pKa of the compound by UV-spectroscopy; format: physicochemical
# Method in brief: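 DMSO stock at 4.0 × 10^-3 mol/L added to 2 mL of buffer, then shaken 10 min at room temperature. Buffers were acetate (pH 4.0–5.0), MES (5.5–6.5), HEPES (7.0–8.0) and CHES (8.5–9.4), each from 500 mM stocks. Scans ran 210–400 nm and were normalized. Absolute differences from the acid spectrum were summed at 244 and 308 nm, plotted against pH and fitted to obtain pKa.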
# [5] = Octanol-water partition co-efficient, log P of the compound by shake flask method; format: physicochemical
# [6] = Aqueous solubility of the compound by UV-spectrophotometry; format: physicochemical
SMILES,MIC (Streptococcus pneumoniae) [µg/mL],MIC (Micrococcus luteus) [µg/mL],MIC (Staphylococcus aureus [1]) [µg/mL],MIC (Staphylococcus aureus [2]) [µg/mL],MIC (Bacillus spizizenii) [µg/mL],MIC (Pseudomonas aeruginosa) [µg/mL],MIC (Escherichia coli) [µg/mL],MIC (Shigella dysenteriae) [µg/mL],MIC [3] [µg/mL],MIC (Cyberlindnera jadinii) [µg/mL],MIC (Saccharomyces cerevisiae) [µg/mL],MIC (Candida albicans) [µg/mL],MIC (Pichia norvegensis) [µg/mL],pKa [4],logP [5],solubility [6] [µg/mL]
O=C(O)c1cn(CC(O)Cn2cnc([N+](=O)[O-])c2)c2c(Cl)cc(Cl)cc2c1=O (stereo not drawn),8,8,16,8,4,8,8,8,16,256,128,256,64,–,–,–
O=C(O)c1cn(CC(O)Cn2cnc([N+](=O)[O-])c2)c2ccc(F)cc2c1=O (stereo not drawn),8,16,8,16,16,8,8,8,8,128,64,64,256,–,–,–
O=C(O)c1cn(CC(O)Cn2cnc([N+](=O)[O-])c2)c2cc(Cl)c(F)cc2c1=O (stereo not drawn),16,8,8,16,8,4,32,16,2,256,64,128,128,–,–,–
O=C(O)c1cn(CC(O)Cn2cnc([N+](=O)[O-])c2)c2c(F)cc(F)cc2c1=O (stereo not drawn),16,8,16,16,8,32,32,32,32,256,256,16,64,–,–,–
Cc1ncc([N+](=O)[O-])n1CC(O)Cn1cc(C(=O)O)c(=O)c2cc(Cl)cc(Cl)c21 (stereo not drawn),16,16,32,16,8,8,32,16,32,256,64,128,256,5.26,0.22,350
Cc1ncc([N+](=O)[O-])n1CC(O)Cn1cc(C(=O)O)c(=O)c2cc(F)c(Cl)cc21 (stereo not drawn),8,64,4,32,8,16,2,16,128,512,128,64,256,5.14,0.18,430
O=C(O)c1cn(CC(O)Cn2cnc([N+](=O)[O-])c2)c2c(F)cccc2c1=O (stereo not drawn),32,4,4,16,4,8,4,8,32,512,64,128,128,–,–,–
CCOC(=O)c1cn(CC(O)Cn2cnc([N+](=O)[O-])c2)c2cc(Cl)c(F)cc2c1=O (racemic),–,16,4,16,16,16,32,16,8,32,64,32,128,–,–,–
CCOC(=O)c1cn(CC(O)Cn2c([N+](=O)[O-])cnc2C)c2cc(Cl)c(F)cc2c1=O (racemic),–,128,4,64,8,32,64,16,8,256,16,128,128,–,–,–
CCOC(=O)c1cn(CC2CO2)c2cc(Cl)c(F)cc2c1=O (racemic),–,64,8,128,128,32,64,128,8,512,4,64,1,–,–,–
